Values joined by “and” are separate entries in the source; they are usually repeats but may differ in a detail not shown here. Equal values may be shown once. Bounds are passed on as bounds.

This is an account of results in article PMC6904836 (International Journal for Parasitology: Drugs and Drug …, 2019).

For data set [1], the system named is L. major (MHOM/SA/85/JISH118). Kind of data set: L. major - BALB/c mouse model of CL. Format: in vivo, BALB/c mice. The note with it: for % reduction Lesion size / % reduction Parasite load: n = 5.
Data set [2] relates to L. guyanensis (MHOM/GY/06/PAB-3985-WR-2853/A Chan). The data set can be described thus: Luciferase amastigote macrophage assay in RAW 264.7. Format: cell-based. The note with it: Leishmania guyanensis, RAW264.7, 96 h, read-out: EC50 L. guyanensis. An outline of the steps: (§1)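 RAW 264.7 macrophages (10,000/well) were incubated 24 h at 37 °C/5% CO2, then infected with luciferase-transfected promastigotes in DMEM + 10% HiFBS. Promastigotes were maintained in Schneider's + 20% HiFBS at 22 °C. Compounds (DMSO stock 11.5 mM) ran from 10 μg/ml in 1:2 dilutions, 0.2% DMSO final, for 96 h at 37 °C. D-luciferin was added at 150 μg/mL final for 30 min before the luminescence read. Amphotericin B control was run in octuplicate.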

Data set [3] can be described thus: in vitro. Conditions: human.
Data set [4] relates to L. tropica (MHOM/SU/74/K-27 WR-2995). The data set can be described thus: Luciferase amastigote macrophage assay in RAW 264.7. Format: cell-based. Conditions: Leishmania tropica, RAW264.7, 96 h, read-out: EC50 L. tropica.
The subject of data set [5] is L. major (NIH173 (MHOM/IR/-/173)). Kind of data set: Lesion cure model, BALB/c mice infected with luciferase-expressing L. major. Type of data set: in vivo. The note with it: BID; for bioluminescence signal (parasite load) at the infection site: vs vehicle control.
For data set [6] the following is noted: pH7.4; ref DNDi unpublished data; cited from earlier work.
Data set [7] relates to L. major (MHOM/IL/SU73/WR779). The data set can be described thus: Luciferase amastigote macrophage assay in RAW 264.7. Format: cell-based. Conditions: Leishmania major, RAW264.7, 96 h, read-out: EC50 L. major. An outline of the steps: as §1
[8] abbreviates: 50 mg/kg/day, compared to the untreated control.
Setting [9] is: study 1, 50 mg/kg PO, 5 days, day 11 post end of treatment.
Where [10] appears, read: study 2, 50 mg/kg PO, 10 days, day 11 post end of treatment.
Where [11] appears, read: study 2, 50 mg/kg PO, 10 days, day 80.

With `Cc1c(C(=O)Nc2ccc3c(c2)B(O)OC3)nnn1-c1ccccn1` [DNDI-6148], in data set [1] (setting [8]), the “lesion size reduction” value is listed as “no visible nodule”. Further, the “reduction of the parasite load as measured by qPCR” value in data set [1] (setting [8]) is around 2 log-fold. The “% reduction Lesion size” value was 66.7% in data set [1] (Oral, 12.5 mg/kg, BID, 10 days); 85.4% in data set [1] (Oral, 25 mg/kg, BID, 10 days); 43.2% in data set [1] (Oral, 50 mg/kg, BID, 5 days); 100.0% and 75.7% and 91.9% in data set [1] (Oral, 50 mg/kg, BID, 10 days); 100.0% in data set [1] (Oral, 50 mg/kg, QD, 10 days). The “% reduction Parasite load” value in data set [1] (Oral, 12.5 mg/kg, BID, 10 days, qPCR day 11) was 92.35%; in data set [1] (Oral, 25 mg/kg, BID, 10 days, qPCR day 11) it was 98.49%; in data set [1] (Oral, 50 mg/kg, BID, 5 days, qPCR), 100.00%; in data set [1] (Oral, 50 mg/kg, BID, 10 days, qPCR day 11, 50 mg/kg) it was 99.56% and 100.00% and 98.41%; in data set [1] (Oral, 50 mg/kg, QD, 10 days, qPCR day 11) it was 97.73%; in data set [1] (Topical, Sat sol in PG-EtOH (1:1), 50 μl BID, 10 days, qPCR day 11), 71.49% and 99.68%. For the same molecule, the concentration giving a half-maximal response (EC50) – broadly, the concentration at which the effect is half-maximal – in data set [2] was 50 nM; in data set [3], 181000 nM; in data set [4], 240 nM; in data set [7], 70 nM. Besides, the “lesion size reduction vs respective vehicle control” value in data set [5] (setting [9]) is listed as 93.2%. The “mice clear of any detectable infection” value in data set [5] (setting [9]) is on record as 1/5. For the same molecule, the “bioluminescence signal (parasite load) at the infection site” value in data set [5] (study 1, 50 mg/kg PO, 5 days) was “significantly reduce”. In addition, the “mice cured (no visible lesion), no detectable parasite load by bioluminescence” value in data set [5] (setting [10]) was 3/6. Further, the “overall lesion size reduction compared to the average VC lesion size” value in data set [5] (setting [10]) is recorded as 99.3%. In addition, the “mice cured, no detectable parasite load” value in data set [5] (study 2, 50 mg/kg PO, 10 days, day 18 post end of treatment) is 6/6. In addition, the “mice that had developed papules” value in data set [5] (study 2, 50 mg/kg PO, 10 days, day 61 post end of treatment) is given as 0/5; in data set [5] (study 2, 50 mg/kg PO, 10 days, day 74 post end of treatment) it was 1/5. In data set [5] (setting [11]), this molecule gave an average lesion size of 1.98 mm^2. Moreover, the “mice that had developed lesions” value in data set [5] (setting [11]) is 1/5. Moreover, the “distribution coefficient (log D), DNDi data” value in data set [6] is 1.92.

`O=[N+]([O-])c1cn2c(n1)O[C@@H](COc1ccc(-c3ccc(F)cc3)nc1)CC2` [DNDI-0690]: the EC50 worked out at 850 nM in data set [2] and 340 nM in data set [7]. Also, the “lesion size reduction vs respective vehicle control” value in data set [5] (study 1, 25 mg/kg PO, 10 days, day 11 post end of treatment) worked out at 89.8%. Besides, the “bioluminescence signal (parasite load) at the infection site” value in data set [5] (study 1, 25 mg/kg PO, 10 days) was “significantly reduce”.

In the case of `O=[N+]([O-])c1cn2c(n1)OC[C@H](Oc1ccc(OC(F)(F)F)cc1)C2` [DNDI-8219, (6 R)-2-Nitro-6-[4-(trifluoromethoxy)phenoxy]-6,7-dihydro-5 H-imidazo[2,1-b][1,3]oxazine], the EC50 in data set [2] was 380 nM; in data set [3], above 200000 nM; in data set [4], 1200 nM; in data set [7], 30 nM.

Regarding `C[C@@H]1[C@H](O)[C@@H](C)/C=C/C=C/C=C/C=C/C=C/C=C/C=C/[C@H](O[C@@H]2O[C@H](C)[C@@H](O)[C@H](N)[C@@H]2O)C[C@@H]2O[C@](O)(C[C@@H](O)C[C@@H](O)[C@H](O)CC[C@@H](O)C[C@@H](O)CC(=O)O[C@H]1C)C[C@H](O)[C@H]2C(=O)O` [Amphotericin B, amphotericin B deoxycholate, reference compound], the figures for the EC50 in data set [2], in data set [4] and in data set [7] were 30 nM, 10 nM and 30 nM, respectively.
